Test results from the array DNA melting data of Ke et al. (doi:10.1101/2024.01.08.574731).

How the values were obtained:
[1] = melting temperature; fluorescence melt of hairpins on a sequencing array, two-state fit, raised by 9.35 °C to match UV melts; details: sodium 0.088 M
Procedure, shortened: (§1)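 Bootstrapped two-state fits yielded melting temperature and folding enthalpy for library hairpins. Cy3 fluorescence, with annealed Cy3 and quencher oligos, was imaged on a sequenced MiSeq flow cell in 50 mM Na-HEPES pH 8.0, 25 mM NaCl in 2.5 °C steps up to 60 °C, and normalised to pre-quench Cy3 and to control constructs. Four replicates were combined by inverse variance, and fitted temperatures were raised by 9.35 °C to match UV melts.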

[2] = folding enthalpy; higher = less favourable; fluorescence melt of hairpins on a sequencing array, two-state fit; details: sodium 0.088 M
Procedure, shortened: as §1

Sequence | Tm [1] [°C] | folding enthalpy [2] [kcal/mol]
GATCCAGCCGTGGATC ((((((....)))))) | 52.8 | -41.2
GATCCAGCTGTGGATC ((((((....)))))) | 50.3 | -38.8
GATCCAGCTTGGATC ((((((...)))))) | 52 | -32.9
GATCCAGGAAACTGGGTC ((.((((....)))).)) | 49.9 | -29.9
GATCCAGGCATGGATC ((((((....)))))) | 57.8 | -45.8
GATCCAGGTGTGGATC ((((((....)))))) | 52 | -44.8
GATCCAGTCATGGATC ((((((....)))))) | 58.3 | -39.8
GATCCAGTCTTGGATC ((((((....)))))) | 53.5 | -43.5
GATCCAGTGATGGATC ((((((....)))))) | 56.6 | -35.2
GATCCAGTGTGGATC ((((((...)))))) | 51.6 | -33
GATCCATAGCTGGATC ((((((....)))))) | 49.2 | -33.4
GATCCATAGTTGGATC ((((((....)))))) | 50.6 | -33.2
GATCCATCAATGGATC ((((((....)))))) | 52.3 | -44
GATCCATCCTGGATC ((((((...)))))) | 52.7 | -43
GATCCATCTATGGATC ((((((....)))))) | 55.8 | -39.3
GATCCATCTTTGGATC ((((((....)))))) | 52.6 | -37.5
GATCCATGCCTGGATC ((((((....)))))) | 51.6 | -36.2
GATCCATGGCTGGATC ((((((....)))))) | 50.5 | -35.8
GATCCATGTGTGGATC ((((((....)))))) | 56.5 | -37.2
GATCCATTATGGATC ((((((...)))))) | 52.7 | -35.9
GATCCATTCATGGATC ((((((....)))))) | 59.5 | -43.5
GATCCATTCCTGGATC ((((((....)))))) | 50.3 | -39.1
GATCCATTCTGGATC ((((((...)))))) | 54.3 | -33.2
GATCCATTGTGGATC ((((((...)))))) | 51.7 | -38.8

Sequence | Tm [1] [°C] | folding enthalpy [2] [kcal/mol]
GATCCATTGTTGGATC ((((((....)))))) | 52.2 | -44.2
GATCCATTTCTGGATC ((((((....)))))) | 51 | -34.3
GATCCATTTTTGGATC ((((((....)))))) | 54 | -39.5
GATCCCAAACGGGATC ((((((....)))))) | 59.7 | -35.3
GATCCCAATGGGATC ((((((...)))))) | 60.6 | -32.5
GATCCCACAAGGGATC ((((((....)))))) | 64.7 | -30.6
GATCCCACGAGGGATC ((((((....)))))) | 63.5 | -34.5
GATCCCACGTGGGATC ((((((....)))))) | 60.3 | -45.1
GATCCCACTGGGGATC ((((((....)))))) | 62.4 | -30.7
GATCCCAGTGGGATC ((((((...)))))) | 60.8 | -40.6
GATCCCATGTGGGATC ((((((....)))))) | 61.2 | -38.2
GATCCCCAGTGGGATC ((((((....)))))) | 59.1 | -43.5
GATCCCCATGGGGATC ((((((....)))))) | 67.7 | -39.7
GATCCCCCAAGGGATC ((((((....)))))) | 61.2 | -38.6
GATCCCCCTAGGGATC ((((((....)))))) | 61.3 | -32.6
GATCCCCCTGGGGATC ((((((....)))))) | 67.5 | -36.1
GATCCCCGAAAGGGCATC (((.(((....))).))) | 34.3 | -14.3
GATCCCCGACGGGATC ((((((....)))))) | 56.8 | -27.3
GATCCCCGAGGGATC ((((((...)))))) | 62 | -31.8
GATCCCCGGCGGGATC ((((((....)))))) | 55.7 | -37.8
GATCCCCGGGGGATC ((((((...)))))) | 60.9 | -35.3
GATCCCCGGTGGGATC ((((((....)))))) | 57.7 | -37.5
GATCCCCGTCGGGATC ((((((....)))))) | 62.8 | -32.4
GATCCCCTCTGGGATC ((((((....)))))) | 60.3 | -29

Sequence | Tm [1] [°C] | folding enthalpy [2] [kcal/mol]
GATCCCCTGTGGGATC ((((((....)))))) | 63 | -33.3
GATCCCCTTGGGATC ((((((...)))))) | 63.6 | -37.4
GATCCCGAAAGGGACATC ((((((....)))..))) | 30.9 | -9.22
GATCCCGAAAGGGCGATC ((((((....)))..))) | 31.9 | -12.2
GATCCCGAAAGGGGTATC ((((((....)))..))) | 35.7 | -11.8
GATCCCGAAAGGGTAATC ((((((....)))..))) | 31.2 | -10.8
GATCCCGATTGGGATC ((((((....)))))) | 59.1 | -36
GATCCCGCGGGGATC ((((((...)))))) | 61 | -31.2
GATCCCGGAAACGGGGTC ((.((((....)))).)) | 57.6 | -25.8
GATCCCGGGCGGGATC ((((((....)))))) | 61.1 | -40.1
GATCCCGGGGGGATC ((((((...)))))) | 61.6 | -35.4
GATCCCGTGGGGATC ((((((...)))))) | 64.5 | -32.4
GATCCCTACTGGGATC ((((((....)))))) | 64.4 | -37.7
GATCCCTAGCGGGATC ((((((....)))))) | 59.1 | -34.5
GATCCCTAGTGGGATC ((((((....)))))) | 57 | -38.7
GATCCCTCAGGGATC ((((((...)))))) | 65 | -37.2
GATCCCTCCGGGATC ((((((...)))))) | 67.7 | -44.2
GATCCCTCGGGGGATC ((((((....)))))) | 61.2 | -37.4
GATCCCTCTGGGGATC ((((((....)))))) | 61.5 | -39.1
GATCCCTGCGGGGATC ((((((....)))))) | 62 | -45.6
GATCCCTGGCGGGATC ((((((....)))))) | 59.1 | -37.2
GATCCCTGGGGGATC ((((((...)))))) | 62.2 | -40.5
GATCCCTGGGGGGATC ((((((....)))))) | 63.9 | -37.2
GATCCCTGTGGGGATC ((((((....)))))) | 65.3 | -41.6

Sequence | Tm [1] [°C] | folding enthalpy [2] [kcal/mol]
GATCCCTTAGGGGATC ((((((....)))))) | 61.3 | -43.7
GATCCCTTATGGGATC ((((((....)))))) | 65.4 | -36.5
GATCCCTTCGGGGATC ((((((....)))))) | 65.2 | -39.8
GATCCCTTGTGGGATC ((((((....)))))) | 62.4 | -31
GATCCCTTTAGGGATC ((((((....)))))) | 68.9 | -39.3
GATCCGAAAACGGATC ((((((....)))))) | 52.6 | -37
GATCCGAAGCGGATC ((((((...)))))) | 55.4 | -37
GATCCGAAGTCGGATC ((((((....)))))) | 56.2 | -39.9
GATCCGACAACGGATC ((((((....)))))) | 57 | -35
GATCCGACACCGGATC ((((((....)))))) | 55.4 | -37.4
GATCCGACAGCGGATC ((((((....)))))) | 54 | -34.2
GATCCGACGAAAGTCATC (((..(((....)))))) | 25.9 | -9.01
GATCCGACGGCGGATC ((((((....)))))) | 57.8 | -48
GATCCGAGACGGATC ((((((...)))))) | 55.8 | -39.9
GATCCGAGCTCGGATC ((((((....)))))) | 63 | -37.3
GATCCGAGGTCGGATC ((((((....)))))) | 58.3 | -38.8
GATCCGAGTCGGATC ((((((...)))))) | 59.5 | -35
GATCCGAGTTCGGATC ((((((....)))))) | 58.5 | -47.4
GATCCGATACCGGATC ((((((....)))))) | 57 | -29.9
GATCCGATAGCGGATC ((((((....)))))) | 54.3 | -38.9
GATCCGATCCCGGATC ((((((....)))))) | 55.6 | -38.9
GATCCGATCGCGGATC ((((((....)))))) | 56 | -37.9
GATCCGATGCGGATC ((((((...)))))) | 57.7 | -31
GATCCGATGTCGGATC ((((((....)))))) | 61.6 | -37.6
